These results are taken from ChEMBL document CHEMBL1151762, “5-(1-Acetoxyvinyl)-cycloSaligenyl-2',3'-dideoxy-2',3'- didehydrothymidine monophosphates, a second type of new, enzymatically activated cycloSaligenyl pronucleotides” (J Med Chem, 2008).

A value given as a limit tells only on which side of the number the result lay.

Data set [1] concerns Human immunodeficiency virus 2. As to the kind of experiment: Antiviral activity against HIV2 replication in human thymidine kinase deficient CEM cells assessed as virus-induced cytopathic effect. Type of data set: functional, organism-based. Conditions: Human immunodeficiency virus 2, CCRF-CEM. In outline: (§1)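 CEM T-lymphocyte cultures (wild-type CEM/0 or thymidine kinase-deficient CEM/TK-) infected with HIV-1 or HIV-2; read-out is virus-induced cytopathic effect (giant cell formation). EC50 = 50% effective concentration, given as the mean of two to three independent experiments.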
For orientation: Cytopathic effects are the visible damage that an infection or toxin causes in cultured cells.

Data set [2] can be described thus: Cytotoxicity against human wild type CEM/0 cells. The conditions noted are these: CCRF-CEM. It counts as cell-based. In outline:
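Wild-type CEM cells; cytostatic activity reported as the 50% cytostatic concentration.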

Data set [3] is described as follows: Chemical stability assessed as half life of hydrolysis in RPMI-1640 culture medium at pH 7.6 in presence 10% heat-inactivated fetal calf serum. Type of data set: physicochemical. The gist of the method:
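RPMI-1640 with 10% heat-inactivated fetal calf serum, pH 7.6 (the antiviral test medium), used in place of cell extract and run by the same HPLC procedure. Half-life is taken from disappearance of the triester.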

The test system of data set [4] is Human immunodeficiency virus 2. The data set can be described thus: Antiviral activity against HIV2 replication in human wild type CEM/0 cells assessed as virus-induced cytopathic effect. Conditions: Human immunodeficiency virus 2, CCRF-CEM. It counts as functional, organism-based. In outline:
as §1

A short description of data set [5]: Chemical stability assessed as half life of hydrolysis in 25 mM phosphate buffer at pH 7.3. Type of data set: physicochemical. In outline:
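Triesters incubated at pH 7.3 in aqueous 25 mM phosphate buffer and followed by HPLC. Half-life is taken from disappearance of the triester.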

Data set [6] concerns Human immunodeficiency virus 1. As to the kind of experiment: Antiviral activity against HIV1 replication in human wild type CEM/0 cells assessed as virus-induced cytopathic effect. It counts as functional, organism-based. Conditions: Human immunodeficiency virus 1, CCRF-CEM. In outline:
as §1

A short description of data set [7]: Chemical stability assessed as half life of hydrolysis in CEM cell extracts at pH 6.9. Conditions: human. It counts as physicochemical, CCRF-CEM. The gist of the method:
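T-lymphocyte CEM cell extracts at pH 6.9, analysed by HPLC. Half-life is taken from disappearance of the triester.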

As to `Cc1cn([C@H]2C=C[C@@H](COP3(=O)OCc4cc(C=O)cc(C(C)(C)C)c4O3)O2)c(=O)[nH]c1=O` (some centres not stated), in data set [1], the EC50 – broadly, the concentration needed to bring the measured effect to its halfway point – stood at 15000 nM. Further, in data set [2], the CC50 (in general, the concentration giving 50% cytotoxicity) turned out to be 33000 nM.

Regarding `CC(=O)OC(OC(C)=O)c1cc2c(c(C(C)(C)C)c1)OP(=O)(OC[C@@H]1C=C[C@H](n3cc(C)c(=O)[nH]c3=O)O1)OC2` (some centres not stated), in data set [1], the EC50 is 780 nM. In addition, half-maximal cytotoxicity in data set [2] (CC50) was put at 19000 nM.

On to `CC(=O)c1ccc2c(c1)COP(=O)(OC[C@@H]1C=C[C@H](n3cc(C)c(=O)[nH]c3=O)O1)O2` (some centres not stated), for which the EC50 in data set [1] was above 50000 nM; in data set [4] it was 3000 nM; in data set [6], 1300 nM. For the same compound, the half-life – broadly, how long it takes for the measured level to halve – in data set [3] was 0.6 h; in data set [5] it was 0.3 h. Moreover, half-maximal cytotoxicity in data set [2] (CC50) was put at 148000 nM.

For `CC(=O)c1cc(C)c2c(c1)COP(=O)(OC[C@@H]1C=C[C@H](n3cc(C)c(=O)[nH]c3=O)O1)O2` (some centres not stated), the EC50 was 36000 nM in data set [1], 2200 nM in data set [4] and 540 nM in data set [6]. Further, the half-life is 1 h in data set [3] and 0.75 h in data set [5]. The compound also showed a CC50 in data set [2] of 96000 nM.

Consider `Cc1cn([C@H]2C=C[C@@H](CO[P@@]3(=O)OCc4cc(C(OC(=O)C(C)C)OC(=O)C(C)C)cc(C(C)(C)C)c4O3)O2)c(=O)[nH]c1=O`, for which the EC50 in data set [1] worked out at 3600 nM. For the same compound, the midpoint of cytotoxicity in data set [2], the CC50, lay at 40000 nM.

`CC(=O)OC(OC(C)=O)c1cc2c(c(C(C)(C)C)c1)O[P@](=O)(OC[C@@H]1C=C[C@H](n3cc(C)c(=O)[nH]c3=O)O1)OC2`: the EC50 in data set [1] was 290 nM. In data set [2], this compound displayed a CC50 of 17000 nM.

For `CC(=O)OC(OC(C)=O)c1cc2c(c(C(C)(C)C)c1)O[P@@](=O)(OC[C@@H]1C=C[C@H](n3cc(C)c(=O)[nH]c3=O)O1)OC2`, the EC50 in data set [1] turned out to be 3900 nM. In data set [2], this compound registered a CC50 of 51000 nM.

For `C=C(OC(C)=O)c1cc2c(c(C(C)(C)C)c1)O[P@](=O)(OC[C@@H]1C=C[C@H](n3cc(C)c(=O)[nH]c3=O)O1)OC2`, the EC50 in data set [1] is 270 nM; in data set [4], 800 nM; in data set [6] it was 210 nM. For the same compound, the half-life in data set [3] was 7.6 h; in data set [5] it was 13.5 h; in data set [7] it was 2.4 min. Half-maximal cytotoxicity in data set [2] (CC50) was put at 20000 nM.

`C=C(OC(C)=O)c1cc2c(c(C(C)(C)C)c1)O[P@@](=O)(OC[C@@H]1C=C[C@H](n3cc(C)c(=O)[nH]c3=O)O1)OC2`: the EC50 in data set [1] came to 1700 nM; in data set [4], 1100 nM; in data set [6] it was 470 nM. The half-life in data set [3] is 3.7 h; in data set [5] it was 11.3 h; in data set [7], 2.4 min. The same compound showed a 50% cytotoxic concentration (CC50) in data set [2] of 67000 nM.

With `Cc1cn([C@H]2C=C[C@@H](CO[P@@]3(=O)OCc4cc(C=O)cc(C(C)(C)C)c4O3)O2)c(=O)[nH]c1=O`, in data set [1], the EC50 turned out to be 10000 nM. The CC50 in data set [2] is 41000 nM.

`CC(=O)c1cc2c(c(C(C)(C)C)c1)O[P@@](=O)(OC[C@@H]1C=C[C@H](n3cc(C)c(=O)[nH]c3=O)O1)OC2`: the EC50 in data set [1] is 2800 nM; in data set [4], 1200 nM; in data set [6], 750 nM. In addition, the half-life was 2 h in data set [3] and 2.3 h in data set [5]. This compound also returned a CC50 in data set [2] of 64000 nM.

On to `C=C(OC(C)=O)c1ccc2c(c1)COP(=O)(OC[C@@H]1C=C[C@H](n3cc(C)c(=O)[nH]c3=O)O1)O2` (some centres not stated), for which the EC50 in data set [1] is above 50000 nM; in data set [4], 800 nM; in data set [6], 650 nM. Further, the results for the half-life in data set [3], in data set [5] and in data set [7] were 1 h, 1.4 h and 7.8 min, respectively. The same compound gave a CC50 in data set [2] of 111000 nM.

Turning to `Cc1cn([C@H]2C=C[C@@H](CO[P@]3(=O)OCc4cc(C=O)cc(C(C)(C)C)c4O3)O2)c(=O)[nH]c1=O`, the EC50 in data set [1] is 2600 nM. The same compound came in with a CC50 in data set [2] of 27000 nM.

In the case of `Cc1cn([C@H]2C=C[C@@H](CO[P@]3(=O)OCc4cc(C(OC(=O)C(C)C)OC(=O)C(C)C)cc(C(C)(C)C)c4O3)O2)c(=O)[nH]c1=O`, the EC50 in data set [1] was determined as 1400 nM. Further, in data set [2], the CC50 was found to be 14000 nM.

For the compound `Cc1cn([C@H]2C=C[C@@H](COP3(=O)OCc4cc(C(OC(=O)C(C)C)OC(=O)C(C)C)cc(C(C)(C)C)c4O3)O2)c(=O)[nH]c1=O` (some centres not stated), in data set [1], the EC50 turned out to be 2400 nM. Also, in data set [2], the midpoint of cytotoxicity, the CC50, lay at 20000 nM.

As for `CC(=O)c1cc2c(c(C(C)(C)C)c1)OP(=O)(OC[C@@H]1C=C[C@H](n3cc(C)c(=O)[nH]c3=O)O1)OC2` (some centres not stated), the EC50 in data set [1] amounted to 1700 nM; in data set [4] it was 870 nM; in data set [6] it was 450 nM. The results for the half-life in data set [3] and in data set [5] were 2.5 h and 2.3 h, respectively. The compound also yielded a CC50 in data set [2] of 49000 nM.

As to `C=C(OC(C)=O)c1cc2c(c(C(C)(C)C)c1)OP(=O)(OC[C@@H]1C=C[C@H](n3cc(C)c(=O)[nH]c3=O)O1)OC2` (some centres not stated), the EC50 in data set [1] worked out at 1700 nM; in data set [4], 880 nM; in data set [6] it was 470 nM. For the same compound, the half-life in data set [3] is 5.2 h; in data set [5], 12.3 h; in data set [7], 2.4 min. In data set [2], this compound gave a CC50 of 49000 nM.

On to `CC(=O)c1cc2c(c(C(C)(C)C)c1)O[P@](=O)(OC[C@@H]1C=C[C@H](n3cc(C)c(=O)[nH]c3=O)O1)OC2`, for which the EC50 worked out at 550 nM in data set [1], 510 nM in data set [4] and 180 nM in data set [6]. In addition, the half-life in data set [3] is 3.2 h; in data set [5] it was 2.3 h. Besides, half-maximal cytotoxicity in data set [2] (CC50) was put at 56000 nM.

With `C=C(OC(C)=O)c1cc(C)c2c(c1)COP(=O)(OC[C@@H]1C=C[C@H](n3cc(C)c(=O)[nH]c3=O)O1)O2` (some centres not stated), the EC50 in data set [1] is 730 nM; in data set [4], 400 nM; in data set [6], 180 nM. In addition, the half-life is 1.8 h in data set [3], 6.1 h in data set [5] and 4.2 min in data set [7]. It took 18000 nM to reach half-maximal cytotoxicity in data set [2] (CC50).

On to `Cc1cn([C@H]2C=C[C@@H](CO)O2)c(=O)[nH]c1=O` [STAVUDINE], for which the EC50 in data set [1] stood at 69000 nM; in data set [4] it was 1100 nM; in data set [6], 850 nM. The same compound yielded a CC50 in data set [2] of 220000 nM.
